# DNA FID counter = fluorescent intercalator displacement, NS3 helicase counter-screen; AID 1845; inhibition, % at 7.9 µM; 290,000 compounds, 0.17% hits; DNA fluorescent intercalator displacement, fluorescence; in the data active means inhibition above about 37%;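 further: 0% = vehicle and 100% = reference compound; higher means more ethidium bromide displaced from hairpin DNA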
# Neddyl block = inhibitors of human cullin neddylation. P61081+Q13564. TR-FRET cullin neddylation, biochemical. calls only at 25 µM. 360,000 compounds, 0.58% hits. AID 651699; in the data active means inhibition above about 36%
# RAD52 inh = RAD52 (human) annealing inhibition; P43351; inhibition, % at 18.7 µM; 360,000 compounds, 0.46% hits; recombinant RAD52 DNA annealing, FRET fluorescence;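 active means every replicate showing at least 50% inhibition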
# Apaf1 inhib = human Apaf-1 inhibition; inhibition, % at 20 µM; reconstituted apoptosome caspase-3 activity, DEVD-Rh110 fluorescence; 330,000 compounds, 0.71% hits; O14727; active means inhibition of at least 40% at 20 µM;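 further: plate controls were DMSO wells for no effect and DEVD-CHO caspase inhibitor wells for full effect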
#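 System: reconstituted apoptosome with Apaf-1, cytochrome c, caspase-9, procaspase-3, dATP; Signal: Rh110 fluorescence intensity; Schedule: 30 min compound preincubation, 50 min activation, room temperature; Reagent: cytochrome c trigger plus (Z-DEVD)2-Rh110 caspase-3 substrate.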
# RAD54 inh = blocks human RAD54 Holliday junction branch migration; inhibition, % at 10.4 µM; Q92698; FAM/BHQ fluorescence; 360,000 compounds, 0.14% hits;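 active means mean normalized replicate activity at least 40 and at least half of replicates scoring 40 or more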;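 further: 0% = median of neutral control wells and 100% = median of positive control wells; inhibitors cause a drop in the FAM fluorescence signal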
# UBC13 polyUb = inhibitors of human UBC13 polyubiquitin chain formation; AID 485273; TR-FRET; 330,000 compounds, 0.47% hits; inhibition, % at 20 µM; P61088; in the data active means inhibition above about 45%, passing the limit was not always enough
# Target sequence (P61088 whole entry, looked up): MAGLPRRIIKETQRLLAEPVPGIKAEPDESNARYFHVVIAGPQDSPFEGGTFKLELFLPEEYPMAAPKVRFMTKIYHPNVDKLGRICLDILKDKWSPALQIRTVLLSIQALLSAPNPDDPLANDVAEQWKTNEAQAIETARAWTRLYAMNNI
# Neddyl inh conf = cullin neddylation inhibition, confirmation. shares compounds with Neddyl block. TR-FRET cullin neddylation biochemical assay. calls only at 25 µM. 1,800 compounds, 13% hits. AID 652217; in the data active means inhibition above about 40%;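 further: neddylation substrate is the cullin 1 ring ligase complex with SKP2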
# Starred values were filed as active, the others as inactive; i = inactive; nt = no result shown; + = active, no number. Compounds with a hit are over-represented: about 1.6% of the library has one in this group of screens.
SMILES,DNA FID counter,Neddyl block,RAD52 inh,Apaf1 inhib,RAD54 inh,UBC13 polyUb,Neddyl inh conf
CCCC[n+]1ccn(-c2nc3ccccc3nc2[N-]S(=O)(=O)c2cccs2)c1,31,+,-11,-21,94*,5,i
O=C(NCc1ccccc1)N(Cc1cc2cc3c(cc2[nH]c1=O)OCCO3)CC1CCCO1 (stereo not drawn),-34,+,nt,nt,0,nt,i
CCOC(=O)c1cn2nc(Oc3cccc(F)c3)ccc2n1,-11,+,-4,-9,nt,3,i
COc1cccc(C2=NCCc3cc4c(cc32)OCO4)c1OC,-1,i,nt,-3,3,5,nt
CCC(C)NC(=O)c1cc2c(=O)n3ccccc3nc2s1 (stereo not drawn),-9,nt,5,9,11,26,nt
Cc1cc(NS(=O)(=O)c2ccc(NC(=O)c3cc4c(=O)n5ccccc5nc4s3)cc2)nc(C)n1,-3,+,-22,nt,nt,nt,+
Cc1c(C)c2ccc(OC(C)C(=O)NCCCN3CCOCC3)c(C)c2oc1=O (stereo not drawn),12,+,-5,2,-1,3,i
CC(=Nc1ccccc1)c1sc2ccccc2c1O,3,+,-90,15,-3,1,nt
CCN(CC)CCN(C(=O)CN1C(=O)c2ccccc2C1=O)c1nc2cc3c(cc2s1)OCO3,16,i,-3,23,35,6,nt
O=C(C[C@H]1CC[C@H](NC(=O)c2ccncc2)[C@H](CO)O1)Nc1ccc(-c2ccccc2)cc1,nt,nt,-3,nt,nt,nt,nt
Cc1ccccc1S(=O)(=O)N1CCCCN2[C@H](CO)[C@H](c3ccc(-c4ccccc4)cc3)[C@@H]2C1,nt,nt,28,nt,3,nt,nt
CS(=O)(=O)Nc1ccc(C2=NN(C(=O)c3ccco3)C(c3ccccc3F)C2)cc1 (stereo not drawn),-20,+,-33,18,nt,-6,i
CC(C)CN=c1cc(-c2ccccc2)oc2ccc(Cl)cc12,17,i,nt,14,nt,7,nt
COc1ccc(NC(=O)Nc2ccc3c(c2)CC(=O)N([C@H](C)CO)C[C@@H](C)[C@H](CN(C)C(=O)Nc2ccc4c(c2)OCO4)O3)cc1,nt,nt,17,nt,-1,nt,nt
C[C@H]1CCCCO[C@@H](CN(C)S(=O)(=O)c2ccc(F)cc2)[C@@H](C)CN([C@@H](C)CO)C(=O)c2cc(NC(=O)Nc3ccccc3)ccc2O1,nt,nt,nt,nt,-2,nt,nt
Nc1nccc(/C=C/c2ccc(Cl)cc2)n1,-8,+,-17,-6,0,10,i
CCC(=O)NC[C@@H]1N[C@@H](CO)[C@H]1c1ccc(-c2cccc(C#N)c2)cc1,nt,nt,-140,nt,3,nt,nt
Cc1nn2c(C)nc3sc4c(c3c2nc1=O)CC(C)(C)OC4,-5,+,nt,-10,15,11,i
CCOC(=O)c1c(CSC(=N)N)n(-c2ccc(C)cc2)c2cc(Br)c(OC(C)=O)cc12,5,i,nt,46*,8,56*,nt
C[C@@H]1CN([C@H](C)CO)C(=O)Cc2cc(NC(=O)Nc3ccc(C(F)(F)F)cc3)ccc2O[C@H]1CN(C)C(=O)Nc1cccc2ccccc12,nt,nt,1,nt,2,nt,nt
C[C@]12CCCC(=O)N1CCc1c2[nH]c2ccccc12,nt,nt,-9,nt,-1,nt,nt
Cc1ccc(S(=O)(=O)Nc2nc3ccccc3nc2NCC2CCCO2)cc1C (stereo not drawn),-51,+,-8,34,1,6,i
COc1ccc(C(=O)OC(C)CN2CCOCC2)cc1OC (stereo not drawn),-1,+,nt,-5,-15,-3,i
O=C(NCc1ccccn1)[C@H]1[C@H](CO)[C@H]2Cn3c(cccc3=O)[C@@H]1N2CC1CCCCC1,nt,nt,51*,nt,10,nt,nt
CC(C)CC#Cc1ccc([C@H]2[C@@H](CO)N3C(=O)CN(C(=O)NC4CCCC4)C[C@@H]23)cc1,nt,nt,-5,nt,nt,nt,nt
O=S(=O)(N[C@H]1CC[C@H](CCn2cc(-c3cccc(F)c3)nn2)O[C@@H]1CO)c1ccccc1,nt,nt,5,nt,3,nt,nt
CC(C)C[C@@H](CSc1ccccc1)N1CCN(CCc2ccccc2)CCC1=O,-19,+,2,20,-3,10,i
CS(=O)(=O)Nc1ccccc1C(=O)NCCSc1ccccc1,-9,+,-16,-4,-2,1,i
C=CCNC(=O)C(C#N)c1nc2ccccc2nc1N1CCN(Cc2ccccc2)CC1 (stereo not drawn),3,+,nt,19,0,-4,i
O=C(CC1CC1)N[C@@H]1CC[C@H](CCNS(=O)(=O)c2ccc(F)cc2)O[C@@H]1CO,nt,nt,-2,nt,5,nt,nt
